Data from ChEMBL document CHEMBL1121928, “Pyrazolo[3,4-d]pyrimidine ribonucleosides as anticoccidials. 1. Synthesis and activity of some nucleosides of purines and 4-(alkylthio)pyrazolo[3,4-d]pyrimidines” (J Med Chem, 1982).

Key:
[1] = organism: Gallus gallus; test: Number of chicks cleared of eimeria tenella lesions out of a group of 5 when given in the diet at 100 ppm; format: functional
Procedure, shortened: (§1)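 One-week-old chicks were given a simultaneous infection of E. tenella (Weybridge strain) and E. acervulina (Ongar strain). Infection took place 1 day after medication began. Compound was mixed into the diet and fed ad libitum until the end of the test.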

[2] = organism: Gallus gallus; test: Number of chicks cleared of eimeria tenella lesions out of a group of 5 when given in the diet at 200 ppm; format: functional
Procedure, shortened: (§2)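 One-week-old chicks infected with E. tenella (Weybridge strain) together with E. acervulina (Ongar strain) one day after medication began. Compound mixed into the diet and fed ad libitum until the end of the test.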

[3] = organism: Gallus gallus; test: Number of chicks cleared of eimeria tenella lesions out of a group of 5 when given in the diet at 25 p.p.m.; format: functional; procedure, shortened: as §1
[4] = organism: Gallus gallus; test: Number of chicks cleared of eimeria tenella lesions out of a group of 5 when given in the diet at 50 p.p.m.; format: functional; procedure, shortened: as §1
[5] = tested on: Eimeria tenella; test: Inhibition Eimeria tenella growth; format: functional; conditions: read-out: MEC
Procedure, shortened: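 E. tenella (Weybridge strain) grown in vitro in embryonic chick liver cells. Toxicity to the host liver cells was scored in the same culture system.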

[6] = organism: Gallus gallus; test: Number of chicks cleared of eimeria tenella lesions out of a group of 5 when given in the diet at 100 p.p.m.; format: functional; procedure, shortened: as §1
[7] = organism: Gallus gallus; test: Number of chicks cleared of eimeria tenella lesions out of a group of 5 when given in the diet at 400 p.p.m.; format: functional; procedure, shortened: as §1
[8] = organism: Gallus gallus; test: Number of chicks out of a group of five that died due to toxicity when given in the diet at 100 ppm; format: organism-based; conditions: chicken, in vivo, po; procedure, shortened: as §2
[9] = organism: Gallus gallus; test: Number of chicks out of a group of five that died due to toxicity when given in the diet at 200 ppm; format: organism-based; conditions: chicken, in vivo, po; procedure, shortened: as §2
[10] = organism: Gallus gallus; test: Number of chicks out of a group of five that died due to toxicity when given in the diet at 400 ppm; format: organism-based; conditions: chicken, in vivo, po; procedure, shortened: as §2
[11] = organism: Gallus gallus; test: Number of chicks cleared of eimeria tenella lesions out of a group of 5 when given in the diet at 200 p.p.m.; format: functional; procedure, shortened: as §1
[12] = organism: Gallus gallus; test: Number of chicks cleared of Eimeria tenella lesions out of a group of 5 when given in a diet of 400 ppm; format: functional; procedure, shortened: as §1
[13] = organism: Gallus gallus; test: Number of chicks cleared of eimeria tenella lesions out of a group of 5 when given in the diet at 400 ppm; format: functional; procedure, shortened: as §1

## CCCCCCSc1ncnc2c1cnn2C1O[C@H](CO)[C@@H](O)[C@H]1O (stereo partly specified)
[1]
  No. of chicks: 2
[2]
  No. of chicks: 5
[3]
  No. of chicks: 0
[4]
  No. of chicks: 0
[5]
  minimal effective concentration: 0.019 µg/mL

## CSc1ncnc2c1ncn2[C@@H]1O[C@H](CO)[C@@H](O)[C@@H]1O
[5]
  minimal effective concentration: > 20 µg/mL

## CSc1ncnc2c1cnn2C1O[C@H](CO)[C@@H](O)[C@H]1O (stereo partly specified)
[6]
  No. of chicks: 2
[3]
  No. of chicks: 0
[7]
  No. of chicks: 1
[4]
  No. of chicks: 2
[8]
  No. of chicks: 1
[9]
  No. of chicks: 2
[10]
  No. of chicks: 4
[5]
  minimal effective concentration: 0.03 µg/mL
[11]
  No. of chicks: 3

## CCCCCCCSc1ncnc2c1cnn2C1O[C@H](CO)[C@@H](O)[C@H]1O (stereo partly specified)
[5]
  minimal effective concentration: 0.31 µg/mL
[11]
  No. of chicks: 1

## CSc1nccc2c1ncn2C1O[C@H](CO)[C@@H](O)[C@H]1O (stereo partly specified)
[5]
  minimal effective concentration: > 20 µg/mL

## CC(C)Sc1ncnc2c1cnn2C1O[C@H](CO)[C@@H](O)[C@H]1O (stereo partly specified)
[7]
  No. of chicks: 0
[5]
  minimal effective concentration: 0.019 µg/mL

## CCCCCSc1[nH]cnc2nncc1-2
[5]
  minimal effective concentration: 5 µg/mL

## CCSc1[nH]cnc2nncc1-2
[12]
  No. of chicks: 0

## Sc1ncnc2[nH]ncc12 [TISOPURINE]
[13]
  No. of chicks: 0
[5]
  minimal effective concentration: > 20 µg/mL

## CCCCSc1ncnc2c1cnn2C1O[C@H](CO)[C@@H](O)[C@H]1O (stereo partly specified)
[1]
  No. of chicks: 1
[2]
  No. of chicks: 5
[3]
  No. of chicks: 0
[4]
  No. of chicks: 0
[5]
  minimal effective concentration: 0.019 µg/mL

## CSc1ncnc2[nH]cnc12
[5]
  minimal effective concentration: > 20 µg/mL

## CC(=O)CSc1ncnc2c1cnn2C1O[C@H](CO)[C@@H](O)[C@H]1O (stereo partly specified)
[2]
  No. of chicks: 0
[5]
  minimal effective concentration: > 20 µg/mL

## CSc1ncnc2c1ncn2[C@@H]1O[C@H](CO)[C@@H](O)[C@H]1O
[5]
  minimal effective concentration: 0.31 µg/mL

## C/C=C/CSc1ncnc2c1cnn2C1O[C@H](CO)[C@@H](O)[C@H]1O (stereo partly specified)
[1]
  No. of chicks: 4
[2]
  No. of chicks: 5
[3]
  No. of chicks: 0
[4]
  No. of chicks: 0
[5]
  minimal effective concentration: 0.019 µg/mL

## OC[C@H]1OC(n2ncc3cncnc32)[C@H](O)[C@@H]1O (stereo partly specified)
[5]
  minimal effective concentration: 1.3 µg/mL
[11]
  No. of chicks: 1

## CCCSc1ncnc2c1cnn2C1O[C@H](CO)[C@@H](O)[C@H]1O (stereo partly specified)
[6]
  No. of chicks: 1
[3]
  No. of chicks: 0
[4]
  No. of chicks: 0
[5]
  minimal effective concentration: 0.019 µg/mL
[11]
  No. of chicks: 4

## CCCCCSc1ncnc2[nH]cnc12
[5]
  minimal effective concentration: 20 µg/mL

## OC[C@H]1O[C@@H](n2cnc3c(S)ncnc32)[C@H](O)[C@@H]1O [THIOINOSINE]
[5]
  minimal effective concentration: > 20 µg/mL

## CCSc1[nH]cnc2ncnc1-2
[5]
  minimal effective concentration: > 20 µg/mL

## Nc1nc(=S)c2ncn([C@@H]3O[C@H](CO)[C@@H](O)[C@H]3O)c2[nH]1 [THIOGUANOSINE]
[5]
  minimal effective concentration: > 50 µg/mL

## COC(=O)CSc1ncnc2c1cnn2C1O[C@H](CO)[C@@H](O)[C@H]1O (stereo partly specified)
[2]
  No. of chicks: 0
[5]
  minimal effective concentration: 20 µg/mL

## CSc1nc(N)nc2c1ncn2[C@@H]1O[C@H](CO)[C@@H](O)[C@H]1O
[5]
  minimal effective concentration: 50 µg/mL

## OC[C@H]1OC(n2ncc3c(S)ncnc32)[C@H](O)[C@@H]1O (stereo partly specified)
[5]
  minimal effective concentration: 0.31 µg/mL
[11]
  No. of chicks: 2

## CCCCCSc1ncnc2c1ncn2C1O[C@H](CO)[C@@H](O)[C@H]1O (stereo partly specified)
[5]
  minimal effective concentration: > 50 µg/mL

## CSc1[nH]cnc2nncc1-2
[5]
  minimal effective concentration: 20 µg/mL

## CSc1ncnc2c1nnn2[C@@H]1O[C@H](CO)[C@@H](O)[C@H]1O
[5]
  minimal effective concentration: 1.25 µg/mL

## C=CCSc1ncnc2c1cnn2C1O[C@H](CO)[C@@H](O)[C@H]1O (stereo partly specified)
[1]
  No. of chicks: 5
[2]
  No. of chicks: 5
[3]
  No. of chicks: 1
[4]
  No. of chicks: 2
[5]
  minimal effective concentration: 0.019 µg/mL

## CCSc1ncnc2c1cnn2C1O[C@H](CO)[C@@H](O)[C@H]1O (stereo partly specified)
[6]
  No. of chicks: 5
[3]
  No. of chicks: 2
[4]
  No. of chicks: 5
[5]
  minimal effective concentration: 0.31 µg/mL
[11]
  No. of chicks: 5

## CSc1nc(C)nc2c1ncn2C1O[C@H](CO)[C@@H](O)[C@H]1O (stereo partly specified)
[5]
  minimal effective concentration: > 25 µg/mL

## CCSc1ncnc2c1ncn2[C@@H]1O[C@H](CO)[C@@H](O)[C@H]1O
[5]
  minimal effective concentration: 1.25 µg/mL

## CCCCCSc1ncnc2c1cnn2C1O[C@H](CO)[C@@H](O)[C@H]1O (stereo partly specified)
[1]
  No. of chicks: 3
[2]
  No. of chicks: 5
[3]
  No. of chicks: 0
[4]
  No. of chicks: 0
[5]
  minimal effective concentration: 0.31 µg/mL

## CCOP(=O)(CCSc1ncnc2c1cnn2C1O[C@H](CO)[C@@H](O)[C@H]1O)OCC (stereo partly specified)
[2]
  No. of chicks: 1
[5]
  minimal effective concentration: 5 µg/mL

## Sc1ncnc2nc[nH]c12 [MERCAPTOPURINE ANHYDROUS]
[5]
  minimal effective concentration: > 20 µg/mL

## CSc1ncnc2c1ncn2[C@H]1C[C@H](O)[C@@H](CO)O1
[5]
  minimal effective concentration: 50 µg/mL

## CSc1nc(SC)c2ncn(C3O[C@H](CO)[C@@H](O)[C@H]3O)c2n1 (stereo partly specified)
[5]
  minimal effective concentration: > 50 µg/mL

## OC[C@H]1OC(n2ncc3c(SC4CCCC4)ncnc32)[C@H](O)[C@@H]1O (stereo partly specified)
[2]
  No. of chicks: 1
[5]
  minimal effective concentration: 5 µg/mL
